Experimental data: ChEMBL document CHEMBL3751681, “Natural product-based synthesis of novel anti-infective isothiocyanate- and isoselenocyanate-functionalized amphilectane diterpenes” (Bioorg Med Chem Lett, 2016)
≈ marks a conversion by molar mass, not a printed value.

What was measured:
[1] = Selectivity index, ratio of IC50 for African green monkey Vero cells to IC50 for chloroquine-resistant Plasmodium falciparum Dd2; format: toxicity, cell-based; conditions: read-out: Ratio IC50
Plasmodium falciparum [2] = assay: Antiplasmodial activity against chloroquine-resistant Plasmodium falciparum Dd2 infected in human RBCs after 72 hrs by SYBR Green based parasite proliferation assay; format: functional, organism-based; conditions: Dd2, 72 h
Procedure, shortened: (§1)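 P. falciparum (3D7 or Dd2) grown in human O+ erythrocytes in RPMI 1640 with gentamicin, hypoxanthine, HEPES, bicarbonate, glucose, Albumax and 5% human serum. Gassed with 3% CO2, 1% O2, 96% N2 and held at 37°C. Parasites exposed to serial compound dilutions for 72 h. Parasite DNA increase read by SYBR Green fluorescence (ex 495, em 525 nm).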

Plasmodium falciparum [3] = assay: Antiplasmodial activity against chloroquine-sensitive Plasmodium falciparum 3D7 infected in human RBCs after 72 hrs by SYBR Green based parasite proliferation assay; format: functional, organism-based; conditions: 3D7, 72 h; procedure, shortened: as §1
Vero = assay: Cytotoxicity against African green monkey Vero cells by MTS assay; format: cell-based; conditions: Chlorocebus sabaeus
[4] = Selectivity index, ratio of IC50 for African green monkey Vero cells to IC50 for chloroquine-sensitive Plasmodium falciparum 3D7; format: toxicity, cell-based; conditions: read-out: Ratio IC50
[5] = Selectivity index, ratio of IC50 for African green monkey Vero cells to MIC for Mycobacterium tuberculosis H37Rv ATCC 27294; format: toxicity, cell-based; conditions: read-out: Selectivity Index
[6] = tested on: Mycobacterium tuberculosis; assay: Antimycobacterial activity against Mycobacterium tuberculosis H37Rv ATCC 27294 by microplate alamar blue assay; format: functional
Procedure, shortened: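 Mtb H37Rv tested in the microplate Alamar blue assay; rifampicin served as positive control.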

With `C=C1CC[C@@]2(N=C=S)[C@H]3[C@H](CC[C@@H]2C)[C@@H](C)C[C@@H](CC(C)(C)N=C=S)[C@H]13` the selectivity ratio [1] was greater than 9, the IC50 (Plasmodium falciparum [2]) was 11.6 µM and the IC50 (Plasmodium falciparum [3]) was 11.8 µM. The IC50 (Vero) was greater than 100 µM, the selectivity ratio [4] was greater than 8 and the selectivity ratio [5] was greater than 1. For the same compound, the MIC [6] was 99.1 µM (≈ 38.5 µg/mL).
For `C=C1CC[C@@]2(N=C=[Se])[C@H]3[C@H](CC[C@@H]2C)[C@@H](C)C[C@@H](CC(C)(C)N=C=[Se])[C@H]13`, the selectivity ratio [1] was 7360, the IC50 (Plasmodium falciparum [2]) was 0.0066 µM and the IC50 (Plasmodium falciparum [3]) was 0.0025 µM. For the same compound, the IC50 (Vero) was 48.6 µM, the selectivity ratio [4] was 19400 and the selectivity ratio [5] was 12.4. For the same compound, the MIC [6] was 3.9 µM (≈ 1.88 µg/mL).
With `[C-]#[N+]C(C)(C)C[C@@H]1C[C@H](C)[C@H]2CC[C@H](C)[C@@]3([N+]#[C-])CCC(=C)[C@@H]1[C@H]23` [DIISOCYANOAMPHILECTENE] the selectivity ratio [1] was 32200, the IC50 (Plasmodium falciparum [2]) was 0.0031 µM and the selectivity ratio [4] was 83100. For the same compound, the selectivity ratio [5] was 10.2 and the MIC [6] was 9.8 µM (≈ 3.18 µg/mL).
Work on `CO[C@H]1/C=C/O[C@@]2(C)Oc3c(C)c(O)c4c(O)c(c(/C=N/N5CCN(C)CC5)c(O)c4c3C2=O)NC(=O)/C(C)=C\C=C\[C@H](C)[C@H](O)[C@@H](C)[C@@H](O)[C@@H](C)[C@H](OC(C)=O)[C@@H]1C` [RIFAMPIN] yielded an IC50 (Vero) greater than 100 µM, a selectivity ratio [5] greater than 1100 and an MIC [6] of 0.09 µM (≈ 0.0741 µg/mL).
